Consider 37 compounds from ChEMBL document CHEMBL1158989, “Synthesis and evaluation of hydroxylated flavones and related compounds as potential inhibitors of the protein-tyrosine kinase p56lck” (J Nat Prod, 1991).

In brackets after ≈: the same amount, converted by molar mass.

The nature of this assay: Inhibition of bovine thymus p56LCK-catalyzed phosphorylation of angiotensin 1 by SDS-PAGE. Also noted: species or system Bos taurus. In a few lines:
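p56lck partially purified from bovine thymus (DEAE-cellulose, heparin-agarose, butyl-agarose chromatography). Substrate angiotensin I 1.2 mM with [γ-32P]ATP 50 μM. Reactions held 8% DMSO as inhibitor carrier; DMSO-only controls. Inhibitors tested at seven concentrations, 0.8 to 800 μg/ml. IC50 read graphically as half-maximal inhibition relative to DMSO controls.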
The compound `O=c1cc(-c2cccc(O)c2)oc2c(O)c(O)ccc12` showed an IC50 of 48 µg/mL (≈ 178 µM).
On to `O=c1cc(-c2cccc(O)c2)oc2cc(O)ccc12`, for which the IC50 turned out to be 10 µg/mL (≈ 39.3 µM).
The value for `O=c1cc(-c2ccc(O)cc2)oc2cc(O)ccc12` was 43 µg/mL (≈ 169 µM); that for `O=c1cc(-c2ccc(O)cc2)oc2ccccc12` was 120 µg/mL (≈ 504 µM); that for `COc1cc(-c2cc(=O)c3ccccc3o2)cc(OC)c1O` was 7.7 µg/mL (≈ 25.8 µM).
For `COc1cc(-c2cc(=O)c3ccc(O)c(O)c3o2)cc(OC)c1OC`, the IC50 was determined as 136 µg/mL (≈ 395 µM).
Next, `CC(C)(C)[Si](C)(C)Oc1ccc(-c2cc(=O)c3cc(O)ccc3o2)cc1`: 44 µg/mL (≈ 119 µM); `CC(C)(C)[Si](C)(C)Oc1ccc(-c2cc(=O)c3ccc(O)cc3o2)cc1`: 360 µg/mL (≈ 977 µM).
As for `O=c1cc(-c2ccc(O)cc2)oc2cccc(O)c12`, the IC50 was found to be 4 µg/mL (≈ 15.7 µM).
Compound `O=c1cc(-c2ccc(O)cc2)oc2ccc(O)cc12` came in with an IC50 of 30 µg/mL (≈ 118 µM). This IC50 lies about 7.5-fold higher than the previous one.
On to `O=c1cc(-c2ccc(OCc3ccccc3)cc2)oc2cccc(O)c12`, for which the IC50 was greater than 800 µg/mL.
Next, `O=c1cc(-c2ccc(OCc3ccccc3)cc2)oc2cc(O)ccc12`: 664 µg/mL (≈ 1930 µM); `COc1cc(-c2cc(=O)c3ccc(O)cc3o2)cc(OC)c1OC`: greater than 800 µg/mL; `COc1cc(-c2cc(=O)c3ccc(O)cc3o2)cc(OC)c1O[Si](C)(C)C(C)(C)C`: 656 µg/mL (≈ 1530 µM).
As for `COc1cc(-c2cc(=O)c3cc(O)ccc3o2)cc(OC)c1O`, the IC50 worked out at 41 µg/mL (≈ 130 µM).
The value for `COc1cc(-c2cc(=O)c3ccc(O)cc3o2)cc(OC)c1O` was 400 µg/mL (≈ 1270 µM).
As to `COc1ccc2oc(-c3cc(OC)c(OC)c(OC)c3)cc(=O)c2c1`, the half-inhibitory concentration (IC50) is greater than 800 µg/mL.
Next, `COc1cc(-c2cc(=O)c3ccc(OC(C)=O)cc3o2)cc(OC)c1O`: greater than 800 µg/mL; `COc1cc(-c2cc(=O)c3ccc(OC(C)=O)c(OC(C)=O)c3o2)cc(OC)c1O[Si](C)(C)C(C)(C)C`: greater than 800 µg/mL.
The value for `COc1cc(-c2cc(=O)c3cc(O)ccc3o2)cc(OC)c1O[Si](C)(C)C(C)(C)C` was 160 µg/mL (≈ 373 µM); that for `O=c1cc(-c2cccc(O)c2)oc2ccc(O)cc12` was 4 µg/mL (≈ 15.7 µM).
Next, `COc1cc(-c2cc(=O)c3ccc(OC(C)=O)cc3o2)cc(OC)c1O[Si](C)(C)C(C)(C)C`: greater than 800 µg/mL.
`COc1cc(-c2cc(=O)c3ccc(O)c(O)c3o2)cc(OC)c1O[Si](C)(C)C(C)(C)C` had an IC50 of 40 µg/mL (≈ 90 µM).
`O=c1cc(-c2cccc(O)c2)oc2cccc(O)c12` had a half-maximal inhibitory concentration (IC50) of 80 µg/mL (≈ 315 µM).
For `COc1cc(-c2cc(=O)c3cc(O)ccc3o2)cc(OC)c1OC`, the IC50 amounted to 20 µg/mL (≈ 60.9 µM).
On to `COc1ccc2c(=O)cc(-c3cc(OC)c(OC)c(OC)c3)oc2c1`, for which the IC50 is greater than 800 µg/mL.
Compound `O=c1c(O)c(-c2cc(O)cc(O)c2)oc2cc(O)cc(O)c12` yielded a concentration for half-maximal inhibition (IC50) of 30 µg/mL (≈ 99.3 µM).
Compound `O=c1cc(-c2ccccc2)oc2c(O)c(O)ccc12` [7,8-DIHYDROXYFLAVONE] yielded an IC50 of 80 µg/mL (≈ 315 µM).
With `O=c1cc(-c2ccccc2)oc2cc(O)ccc12` [7-HYDROXYFLAVONE], the IC50 worked out at 80 µg/mL (≈ 336 µM).
The value for `O=c1cc(-c2ccc(O)cc2)oc2cc(O)cc(O)c12` [APIGENIN] was 4 µg/mL (≈ 14.8 µM).
`O=c1cc(-c2ccccc2)oc2cc(O)cc(O)c12` [CHRYSIN] yielded an IC50 of 5 µg/mL (≈ 19.7 µM).
Next, `O=c1c(O)c(-c2ccc(O)c(O)c2)oc2cc(O)ccc12` [FISETIN]: 4 µg/mL (≈ 14 µM); `O=c1c(O)c(-c2ccccc2)oc2cc(O)cc(O)c12` [GALANGIN]: 80 µg/mL (≈ 296 µM).
Turning to `COc1cc(O)c2c(=O)cc(-c3ccc(O)cc3)oc2c1` [GENKWANIN], the IC50 is 80 µg/mL (≈ 281 µM).
The value for `O=c1cc(-c2ccc(O)c(O)c2)oc2cc(O)cc(O)c12` [LUTEOLIN] was 10 µg/mL (≈ 34.9 µM); that for `O=c1c(O)c(-c2ccc(O)c(O)c2)oc2cc(O)cc(O)c12` [QUERCETIN] was 4 µg/mL (≈ 13.2 µM).
`COc1cc(-c2oc3cc(O)cc(O)c3c(=O)c2O)cc(OC)c1O` [SYRINGETIN] returned an IC50 of 24 µg/mL (≈ 69.3 µM). Compared with the last compound, the IC50 is about 6-fold higher.
